# Active and inactive are the calls of the source. The calls are words filed in the database; no cut-off is given here.
# Key:
# [1] = Antiinflammatory activity against mouse […] cells assessed as inhibition of LPS-induced nitrite accumulation at 1 mM treated 1 hr before LPS challenge assessed after 24 hrs; type: functional
# In short: (§1)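 RAW 264.7 cells in DMEM with 5% FCS seeded at 2×10^5 cells/well and allowed to adhere overnight. Pretreated 1 h at 37 °C with compound or 0.5% DMSO (final), then stimulated with 1 μg mL⁻¹ E. coli 0111:B4 LPS for 24 h. Medium nitrite measured by Griess reaction (absorbance 550 nm) using an NaNO₂ standard curve. Mean ± s.e.m., n=3.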
# [2] = Antiinflammatory activity against mouse […] cells assessed as inhibition of LPS-induced nitrite accumulation at 0.3 mM treated 1 hr before LPS challenge assessed after 24 hrs; type: functional; in short: as §1
# [3] = Antiinflammatory activity against mouse […] cells assessed as inhibition of LPS-induced nitrite accumulation treated 1 hr before LPS challenge assessed after 24 hrs; type: functional, cell-based
# In short: (§2)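 RAW 264.7 macrophages were plated at 2×10^5 cells/well in DMEM with 5% FCS and adhered overnight. They were pretreated 1 h at 37 °C with compound or 0.5% DMSO vehicle, then stimulated with E. coli 0111:B4 LPS 1 μg/mL for 24 h. Medium nitrite was read by Griess reaction (10 min at RT, A550) against an NaNO₂ standard. Mean ± s.e.m., n=3; IC50 from concentration–response.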
# [4] = Antiinflammatory activity against mouse […] cells assessed as inhibition of LPS-induced nitrite accumulation at 0.1 mM treated 1 hr before LPS challenge assessed after 24 hrs; type: functional; in short: as §1
# N9 [5] = experiment: Antiinflammatory activity against mouse N9 cells assessed as inhibition of LPS/IFN-gamma-induced nitrite accumulation treated 1 hr before LPS challenge assessed after 24 hrs
# [6] = Antiinflammatory activity against mouse […] cells assessed as inhibition of LPS-induced nitrite accumulation at 3 uM treated 1 hr before LPS challenge assessed after 24 hrs; type: functional; in short: as §2
# N9 [7] = experiment: Antiinflammatory activity against mouse N9 cells assessed as inhibition of LPS/IFN-gamma-induced nitrite accumulation at 10 uM treated 1 hr before LPS challenge assessed after 24 hrs
# [8] = Antiinflammatory activity against mouse […] cells assessed as inhibition of LPS-induced nitrite accumulation at 10 uM treated 1 hr before LPS challenge assessed after 24 hrs; type: functional; in short: as §2
# N9 [9] = experiment: Antiinflammatory activity against mouse N9 cells assessed as inhibition of LPS/IFN-gamma-induced TNFalpha generation treated 1 hr before LPS challenge assessed after 24 hrs; type: functional, cell-based
# In short: (§3)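 TNF-α release assay. Cells were pretreated with compound at 37 °C for 1 h and then stimulated for 24 h. N9 microglia were in Iscove's medium with 2% heat-inactivated FCS at 8×10^4 cells/well and were stimulated with LPS 10 μg/mL. RAW 264.7 cells were in DMEM with 5% FCS at 2×10^5 cells/well and were stimulated with LPS 1 μg/mL. Medium was stored at -70 °C until assay.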
# Mus musculus = species: Mus musculus; experiment: Antiinflammatory activity against mouse […] cells assessed as inhibition of LPS-induced TNFalpha generation treated 1 hr before LPS challenge assessed after 24 hrs; type: functional, cell-based; in short: as §3
# [10] = Antiinflammatory activity against mouse […] cells assessed as inhibition of LPS-induced nitrite accumulation at 30 uM treated 1 hr before LPS challenge assessed after 24 hrs; type: functional; in short: as §2
# N9 [11] = experiment: Antiinflammatory activity against mouse N9 cells assessed as inhibition of LPS/IFN-gamma-induced nitrite accumulation at 30 uM treated 1 hr before LPS challenge assessed after 24 hrs
IC50 [3],Compound,inhibition at 1000 µM [1],inhibition at 300 µM [2],inhibition at 100 µM [4],IC50 (N9 [5]),inhibition at 3 µM [6],inhibition at 10 µM (N9 [7]),inhibition at 10 µM [8],Activity (N9 [9]),Activity (Mus musculus),inhibition at 30 µM [10],inhibition at 30 µM (N9 [11])
27.1 µM,COc1cc2c(O[C@@H]3OC[C@](O)(CO[C@@H]4OC[C@@H](O)[C@H](O)[C@H]4O)[C@H]3O[C@@H]3OC[C@H](O)[C@H](O)[C@H]3O)c3c(c(-c4ccc5c(c4)OCO5)c2cc1OC)C(=O)OC3 [CILIATOSIDE A],–,–,–,–,22%,46.7%,18.7%,inactive,inactive,11.9%,37.9%
29.4 µM,COc1cc2c(O[C@@H]3OC[C@](O)(CO[C@@H]4OC[C@@H](O)[C@H](O)[C@H]4O)[C@H]3O[C@@H]3OC[C@H](O)[C@H](O[C@@H]4OC[C@](O)(CO)[C@H]4O)[C@H]3O)c3c(c(-c4ccc5c(c4)OCO5)c2cc1OC)C(=O)OC3 [CILIATOSIDE B],–,–,–,–,20.7%,42.8%,20.5%,inactive,inactive,12.4%,36.5%

Compound,IC50 [3],inhibition at 1000 µM [1],inhibition at 300 µM [2],inhibition at 100 µM [4],IC50 (N9 [5]),inhibition at 3 µM [6],inhibition at 10 µM (N9 [7]),inhibition at 10 µM [8],Activity (N9 [9]),Activity (Mus musculus),inhibition at 30 µM [10],inhibition at 30 µM (N9 [11])
COC(=O)[C@@H](N)CCCNC(=N)N[N+](=O)[O-] [L-NAME],510 µM,6.6%,15.6%,16.8%,630 µM,–,–,–,–,–,–,–
